Measurements as given in ChEMBL document CHEMBL1127410, “Dipeptide phosphonates as inhibitors of dipeptidyl peptidase IV” (J Med Chem, 1994).

How the values were obtained:
[1] = Half life for the spontaneous hydrolysis in buffer was measured; assay type: ADME
Summary of the method: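 Inhibitor (0.1 mM final) in 0.05 M Tris pH 7.8 with 10% v/v Me2SO. Spontaneous hydrolysis followed as absorbance rise at 270 nm (phenoxy), 280 nm (4-chlorophenoxy) or 277 nm (4-fluorophenoxy). Half-lives from first-order plots of ln(Af − At) vs time, Af being final absorbance of monophenyl ester plus phenol.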

[2] = target: Dipeptidyl peptidase 4 (Homo sapiens) (UniProt P27487)
Dipeptidyl peptidase 4 (Homo sapiens), sequence (P27487 whole entry, looked up): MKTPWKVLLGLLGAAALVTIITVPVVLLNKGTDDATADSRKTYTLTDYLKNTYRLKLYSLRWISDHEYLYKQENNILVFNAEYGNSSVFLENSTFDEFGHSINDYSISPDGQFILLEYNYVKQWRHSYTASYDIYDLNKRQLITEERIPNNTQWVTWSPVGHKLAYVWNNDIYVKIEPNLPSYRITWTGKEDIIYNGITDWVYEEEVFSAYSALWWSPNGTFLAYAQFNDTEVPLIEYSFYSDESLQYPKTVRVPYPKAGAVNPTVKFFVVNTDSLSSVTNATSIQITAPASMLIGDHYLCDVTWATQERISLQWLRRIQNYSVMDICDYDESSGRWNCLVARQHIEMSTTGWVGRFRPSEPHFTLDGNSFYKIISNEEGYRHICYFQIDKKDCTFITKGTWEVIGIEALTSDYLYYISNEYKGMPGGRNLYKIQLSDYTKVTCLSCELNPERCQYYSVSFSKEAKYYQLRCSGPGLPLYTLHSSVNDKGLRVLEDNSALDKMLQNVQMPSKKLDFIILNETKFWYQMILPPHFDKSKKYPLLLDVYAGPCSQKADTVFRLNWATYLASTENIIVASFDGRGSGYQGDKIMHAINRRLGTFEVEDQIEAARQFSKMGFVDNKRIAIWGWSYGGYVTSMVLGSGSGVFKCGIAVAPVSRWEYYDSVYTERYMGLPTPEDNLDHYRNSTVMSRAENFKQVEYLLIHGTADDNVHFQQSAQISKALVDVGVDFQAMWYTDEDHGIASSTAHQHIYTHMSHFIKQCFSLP

[3] = target: Chymotrypsinogen A (Bos taurus) (UniProt P00766); test: The second order inhibition rate constant for the compound was measured against chymotrypsinogen
Papain (Carica papaya) = target: T1, Papain (Carica papaya) (UniProt P00784); test: The second order inhibition rate constant for the compound was measured against papain; NI-No inhibition after 30 min of incubation of enzyme with inhibitor
T1 sequence (whole entry): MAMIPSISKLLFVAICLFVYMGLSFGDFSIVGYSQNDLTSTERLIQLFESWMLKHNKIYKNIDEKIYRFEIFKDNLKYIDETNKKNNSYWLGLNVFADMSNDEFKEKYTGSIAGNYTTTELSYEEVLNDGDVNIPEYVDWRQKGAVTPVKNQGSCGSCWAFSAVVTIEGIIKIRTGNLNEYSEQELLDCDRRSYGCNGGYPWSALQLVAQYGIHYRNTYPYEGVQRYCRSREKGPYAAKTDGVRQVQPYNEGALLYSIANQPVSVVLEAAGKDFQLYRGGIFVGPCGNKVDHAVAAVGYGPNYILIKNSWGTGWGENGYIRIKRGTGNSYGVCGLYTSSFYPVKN
Summary of the method: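 Papain incubated with inhibitor in 50 mM Tris-HCl, 2 mM EDTA, 5 mM fresh cysteine pH 7.5, 8-9% Me2SO, 23 °C. Aliquots assayed with Bz-Arg-AMC, fluorescence at ex 380/em 460 nm. kobs from ln v/v0 vs time. NI means no inhibition after 30 min.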

[4] = target: T2, Chymotrypsin-like elastase family member 2A (Sus scrofa) (UniProt P08419); test: The second order inhibition rate constant for the compound was measured against PPE; NI-No inhibition after 30 min of incubation of enzyme with inhibitor
T2 sequence (whole entry): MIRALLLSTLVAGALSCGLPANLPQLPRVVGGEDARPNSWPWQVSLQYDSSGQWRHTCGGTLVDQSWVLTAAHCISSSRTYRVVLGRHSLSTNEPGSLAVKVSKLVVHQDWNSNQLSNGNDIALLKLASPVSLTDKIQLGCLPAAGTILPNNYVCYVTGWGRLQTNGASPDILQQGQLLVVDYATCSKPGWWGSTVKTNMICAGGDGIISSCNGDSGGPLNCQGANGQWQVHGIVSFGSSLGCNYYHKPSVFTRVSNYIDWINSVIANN

[5] = target: T3, Neutrophil elastase (Homo sapiens) (UniProt P08246); test: The second order inhibition rate constant for the compound was measured against HLE; NI-No inhibition after 30 min of incubation of enzyme with inhibitor
T3 sequence (whole entry): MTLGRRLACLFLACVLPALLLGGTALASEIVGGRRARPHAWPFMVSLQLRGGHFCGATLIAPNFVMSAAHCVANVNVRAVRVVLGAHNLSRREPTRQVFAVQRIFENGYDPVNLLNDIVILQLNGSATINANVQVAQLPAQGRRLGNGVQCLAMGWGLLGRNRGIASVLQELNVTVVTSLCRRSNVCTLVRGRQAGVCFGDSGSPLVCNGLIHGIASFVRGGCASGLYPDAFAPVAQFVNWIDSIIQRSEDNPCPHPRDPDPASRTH

[6] = target: Cathepsin B (Homo sapiens) (UniProt P07858); test: The second order inhibition rate constant for the compound was measured against cathepsin B; NI-No inhibition after 30 min of incubation of enzyme with inhibitor
Summary of the method: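 Cathepsin B incubated with inhibitor in 100 mM KH2PO4, 1.33 mM EDTA, 2.7 mM fresh cysteine pH 6.0, 8-9% Me2SO, 23 °C. Aliquots assayed with Z-Arg-Arg-AMC, fluorescence at ex 380/em 460 nm. kobs from ln v/v0 vs time. NI means no inhibition after 30 min.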

[7] = target: Chymotrypsinogen A (Bos taurus) (UniProt P00766)
[8] = target: T4, Choline O-acetyltransferase (Rattus norvegicus) (UniProt P32738)
T4 sequence (whole entry): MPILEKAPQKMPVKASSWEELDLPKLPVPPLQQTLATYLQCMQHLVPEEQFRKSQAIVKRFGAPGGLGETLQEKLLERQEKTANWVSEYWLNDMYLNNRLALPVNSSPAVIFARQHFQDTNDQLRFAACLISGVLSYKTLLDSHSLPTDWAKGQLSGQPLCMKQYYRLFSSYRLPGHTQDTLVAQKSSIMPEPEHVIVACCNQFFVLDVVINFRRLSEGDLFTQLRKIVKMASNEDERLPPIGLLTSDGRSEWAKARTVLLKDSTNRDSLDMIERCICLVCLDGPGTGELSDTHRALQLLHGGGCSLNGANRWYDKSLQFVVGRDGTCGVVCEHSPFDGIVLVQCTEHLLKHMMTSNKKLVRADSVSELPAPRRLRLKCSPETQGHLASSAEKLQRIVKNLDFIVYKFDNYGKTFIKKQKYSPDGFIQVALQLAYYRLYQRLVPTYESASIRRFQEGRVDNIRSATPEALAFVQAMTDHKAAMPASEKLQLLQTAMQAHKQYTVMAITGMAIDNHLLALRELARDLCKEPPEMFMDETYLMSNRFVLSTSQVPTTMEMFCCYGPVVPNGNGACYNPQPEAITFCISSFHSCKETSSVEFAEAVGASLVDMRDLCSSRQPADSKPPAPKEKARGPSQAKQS

Structure (SMILES)	K obs / 1 [2]	half-life [1]	K obs / 1 (Papain (Carica papaya))	K obs / 1 [4]	K obs / 1 [5]	K obs / 1 [6]	further results
C[C@H](N)C(=O)N1CCCCC1P(=O)(Oc1ccc(Cl)cc1)Oc1ccc(Cl)cc1 (some centres not stated) [listing 1 of 2 here]							T1/2 [1]: > 48 h
C[C@H](N)C(=O)N1CCCCC1P(=O)(Oc1ccccc1)Oc1ccccc1 (some centres not stated)	12.6 M⁻¹ s⁻¹	> 72 h					
C[C@H](N)C(=O)N1CCCCC1P(=O)(Oc1ccc(Cl)cc1)Oc1ccc(Cl)cc1 (mixture of isomers) [listing 1 of 2 here]		67 h					
C[C@H](N)C(=O)N1CCCCC1P(=O)(Oc1ccc(Cl)cc1)Oc1ccc(Cl)cc1 (some centres not stated) [listing 2 of 2 here]	1300 M⁻¹ s⁻¹						
NCCCC[C@H](N)C(=O)N1CCCCC1P(=O)(Oc1ccccc1)Oc1ccccc1 (some centres not stated)	4.2 M⁻¹ s⁻¹	> 48 h					
C[C@H](N)C(=O)N1CCC[C@H]1P(=O)(Oc1ccc(Cl)cc1)Oc1ccc(Cl)cc1	28 M⁻¹ s⁻¹	5.3 h	No inhibition	No inhibition	No inhibition	No inhibition	K obs / 1 [3]: 26 M⁻¹ s⁻¹
Br.Br.NCCCC[C@H](N)C(=O)N1CCC[C@H]1P(=O)(Oc1ccccc1)Oc1ccccc1	1.7 M⁻¹ s⁻¹	52 h					
C[C@H](N)C(=O)N1CCCCC1P(=O)(Oc1ccc(F)cc1)Oc1ccc(F)cc1 (some centres not stated)	12 M⁻¹ s⁻¹	68 h					
C[C@H](N)C(=O)N1CCCCC1P(=O)(Oc1ccc(Cl)cc1)Oc1ccc(Cl)cc1 (mixture of isomers) [listing 2 of 2 here]	156 M⁻¹ s⁻¹		No inhibition	No inhibition	No inhibition	No inhibition	K obs / 1 [3]: 18 M⁻¹ s⁻¹
C[C@H](N)C(=O)N1CCC[C@H]1P(=O)(Oc1ccccc1)Oc1ccccc1.Cl	1.2 M⁻¹ s⁻¹	23.1 h	No inhibition	No inhibition	No inhibition	No inhibition	K obs / 1 [7]: No inhibition; K obs / 1 [8]: No inhibition
